Published values of several laboratories.
Target: Serine/threonine-protein kinase Nek3 (NEK3, Homo sapiens, UniProt P51956)
One construct used (P51956 1-506): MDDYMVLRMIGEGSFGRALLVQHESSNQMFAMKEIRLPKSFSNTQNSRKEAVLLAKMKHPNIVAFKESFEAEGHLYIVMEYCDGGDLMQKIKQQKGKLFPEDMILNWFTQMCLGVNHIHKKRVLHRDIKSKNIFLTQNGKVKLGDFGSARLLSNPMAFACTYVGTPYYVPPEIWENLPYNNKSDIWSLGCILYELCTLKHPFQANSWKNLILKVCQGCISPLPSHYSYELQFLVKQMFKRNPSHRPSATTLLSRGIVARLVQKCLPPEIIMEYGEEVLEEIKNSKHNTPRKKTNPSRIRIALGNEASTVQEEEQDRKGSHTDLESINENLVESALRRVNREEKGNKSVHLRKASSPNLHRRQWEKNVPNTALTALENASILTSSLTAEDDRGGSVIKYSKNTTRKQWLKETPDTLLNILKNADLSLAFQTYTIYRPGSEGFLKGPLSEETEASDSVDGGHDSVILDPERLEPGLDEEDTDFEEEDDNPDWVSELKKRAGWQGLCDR

| SMILES | assay | setting | remaining binding [%] |
| --- | --- | --- | --- |
| CNC(=O)[C@@H]1CC[C@@H](n2c(-c3ccc4cnccc4c3)nc3ccc(C(=O)NCc4cccc(C(N)=O)c4)cc32)C1 | binding, competition with immobilised ligand | 1 µM | 61 |
| c1ccc(N2CCN(Cc3nc4ccccc4[nH]3)CC2)nc1 | binding, competition with immobilised ligand | 1 µM | 100 |
| O=C(c1ccc(Nc2ncc(Cl)c(-c3cc4ccccc4s3)n2)cc1)N1CCC(N2CCCC2)CC1 | binding, competition with immobilised ligand | 1 µM | 1.3 |
| CN(C)c1nccc(-c2cnc3ncccn23)n1 | binding | 1 µM | 100 |
| FC(F)(F)Oc1cccc(-c2cnc3ccc(-c4ccncc4)nn23)c1 | cell-free assay, competition with immobilised ligand | 5 µM | 73 |
| COc1cc(-c2cn(C3CCc4ccccc4N(CC(F)(F)F)C3=O)nn2)ccc1-n1ccc(C)n1 (stereo not drawn) | cell-free assay, competition with immobilised ligand | 1 µM | 100 |
| C[C@@H](c1ccc(-n2cnc3c(N)ncnc32)cc1)N1CCc2nn(C)c(Cc3ccccc3)c2C1=O | binding, competition with immobilised ligand | 0.1 µM | 30 |
| O=C(Nc1cnc(Oc2ccc(F)cc2)nc1)N1CCc2ncccc2[C@@H]1c1ccc(F)cc1 | cell-free assay, competition with immobilised ligand | 1 µM | 67 |
| N[C@H]1CCN(c2nccc(-c3cnn4ncccc34)n2)C1 | binding | 1 µM | 100 |
| N#CC1(c2ccccn2)CCN(Cc2cc(C(=O)N3CCCC3)c(=O)n3ccccc23)CC1 | cell-free assay, competition with immobilised ligand | 1 µM | 83 |
| O=C(c1ccc(Nc2ncc(Cl)c(-c3ccc(Cl)s3)n2)cc1)N1CCC(N2CCCC2)CC1 | binding, competition with immobilised ligand | 1 µM | 0.45 |
| CN(CCCC(F)(F)F)c1nccc(-c2cnn3ncccc23)n1 | binding | 1 µM | 100 |
| Nc1ncc2c(n1)-c1c([nH]c3ccc(C#CC4CC4)cc13)CCCC2 | binding, competition with immobilised ligand | 1 µM | 78 |
| O=C(O)[C@H]1[C@H](Cn2nnc3ccccc3c2=O)CC[C@@H]1C(=O)c1ccc(OCCC2CCOCC2)cc1 | cell-free assay, competition with immobilised ligand | 1 µM | 86 |
| CN(C)c1ncc(F)c(-c2cnn3ncccc23)n1 | binding | 1 µM | 70 |
| CCOCCn1cc(C(=O)Nc2ccc(-n3nc(-c4cccnc4)cc3C(F)(F)F)cn2)ccc1=O | cell-free assay, competition with immobilised ligand | 1 µM | 100 |
| O=C(NCC1CCOCC1)c1n[nH]cc1NC(=O)c1c(F)cccc1F | binding, competition with immobilised ligand | 1 µM | 66 |
| c1cnn2ncc(-c3ccnc(N4CCC45COC5)n3)c2c1 | binding | 1 µM | 64 |
| COc1cnc(Nc2cccc(S(N)(=O)=O)c2)nc1N1CCN(c2ccccc2)C(=O)C1 | binding, competition with immobilised ligand | 1 µM | 30 |
| C[C@@H]1CCN(c2nccc(-c3cnn4ncccc34)n2)C1 | binding | 1 µM | 81 |
| O=C(c1ccc(Nc2nccc(-c3cc4ccccc4s3)n2)cc1)N1CCC(N2CCCC2)CC1 | binding, competition with immobilised ligand | 1 µM | 5.4 |
